Here are results for four compounds from ChEMBL document CHEMBL1649139, “A novel gene, erm(41), confers inducible macrolide resistance to clinical isolates of Mycobacterium abscessus but is absent from Mycobacterium chelonae” (2009).

Holding throughout (format): functional
The test system of experiment [1] is Mycolicibacterium smegmatis. The experiment in a line: Antimicrobial activity against Mycobacterium smegmatis transformed with erm allele Mycobacterium abscessus isolate MC958 preincubated with 2 ug/ml erythromycin for 20 to 24 hrs by broth microdilution method. A general note: Broth dilution looks for growth in wells or tubes with falling amounts of substance.

Experiment [2] deals with Mycobacteroides abscessus. The experiment in a line: Antimicrobial activity against Mycobacterium abscessus isolate MC1028 on day 4 by broth microdilution method. The following applies: isolate MC1028, 96 h.
Experiment [3] has as its system Mycolicibacterium smegmatis. The experiment in a line: Antimicrobial activity against Mycobacterium smegmatis transformed with erm allele Mycobacterium abscessus isolate MC1028 by broth microdilution method.
In experiment [4] the test system is Mycolicibacterium smegmatis. Nature of the experiment: Antimicrobial activity against Mycobacterium smegmatis transformed with erm allele Mycobacterium abscessus isolate MAB30 by broth microdilution method.
Experiment [5] relates to Mycobacteroides abscessus. The experiment in a line: Antimicrobial activity against Mycobacterium abscessus isolate MC879 at day 7 by broth microdilution method. Particulars: isolate MC879, 168 h. A digest of the protocol:
(§1)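 Clarithromycin MIC by broth microdilution following CLSI guidelines. Organisms were preincubated […], for 3 days before the assay. This allowed at least two generations, judged by the rise in turbidity. The MIC was read at the stated day, with incubation extended from day 3 to as long as 14 days.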

Experiment [6] concerns Mycobacteroides abscessus. Nature of the experiment: Antimicrobial activity against Mycobacterium abscessus isolate MC958 at day 7 by broth microdilution method. Particulars: isolate MC958, 168 h. In short, it runs like this:
as §1

In experiment [7] the test system is Mycolicibacterium smegmatis. The experiment in a line: Antimicrobial activity against Mycobacterium smegmatis transformed with erm allele Mycobacterium abscessus isolate MC958 by broth microdilution method.
Experiment [8] has as its system Mycolicibacterium smegmatis. The experiment in a line: Antimicrobial activity against Mycobacterium smegmatis transformed with erm allele Mycobacterium abscessus isolate MC719 preincubated with 2 ug/ml erythromycin for 20 to 24 hrs by broth microdilution method.
The subject of experiment [9] is Mycolicibacterium smegmatis. Nature of the experiment: Antimicrobial activity against Mycobacterium smegmatis transformed with erm allele Mycobacterium abscessus isolate MAB30 preincubated with 2 ug/ml erythromycin for 20 to 24 hrs by broth microdilution method.
Experiment [10] has as its system Mycobacteroides abscessus. The experiment in a line: Antimicrobial activity against Mycobacterium abscessus isolate MC879 at day 5 preincubated with 0.1 ug/ml for 3 days by broth microdilution method. A digest of the protocol: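 To test inducible resistance, cultures were preincubated for 3 days in clarithromycin or erythromycin, within 0.01–1 μg/ml. The period was set so cultures passed at least two generations, judged by turbidity increase. Clarithromycin MIC was then determined by CLSI-conforming broth microdilution and read on the stated day, from day 3 up to 14.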

For experiment [11], the system named is Mycolicibacterium smegmatis. Nature of the experiment: Antimicrobial activity against Mycobacterium smegmatis transformed with erm allele Mycobacterium abscessus isolate MC719 by broth microdilution method.
The subject of experiment [12] is Mycolicibacterium smegmatis. Nature of the experiment: Antimicrobial activity against Mycobacterium smegmatis transformed with erm allele Mycobacterium abscessus isolate MC1028 preincubated with 2 ug/ml erythromycin for 20 to 24 hrs by broth microdilution method.
Experiment [13] deals with Mycolicibacterium smegmatis. Nature of the experiment: Antimicrobial activity against Mycobacterium smegmatis transformed with erm allele Mycobacterium abscessus isolate MC720 preincubated with 2 ug/ml erythromycin for 20 to 24 hrs by broth microdilution method.
Experiment [14] deals with Mycolicibacterium smegmatis. The experiment in a line: Antimicrobial activity against Mycobacterium smegmatis transformed with erm allele Mycobacterium abscessus isolate MC1082 preincubated with 2 ug/ml erythromycin for 20 to 24 hrs by broth microdilution method.
Experiment [15] has as its system Mycobacteroides abscessus. Nature of the experiment: Antimicrobial activity against Mycobacterium abscessus isolate MC879 on day 4 by broth microdilution method. Particulars: isolate MC879, 96 h.
The subject of experiment [16] is Mycobacteroides abscessus. Nature of the experiment: Antimicrobial activity against Mycobacterium abscessus isolate MC1028 at day 7 by broth microdilution method. The following applies: isolate MC1028, 168 h. In short, it runs like this:
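Clarithromycin MIC by CLSI-conforming broth microdilution. Before testing, cultures were preincubated for 3 days, either in medium alone or in clarithromycin or erythromycin (tested range 0.01–1 μg/ml). Preincubation ran for at least two generations, judged by turbidity increase. Plates were read on day 3 and on extended incubation at days 5 to 14.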

For experiment [17], the system named is Mycolicibacterium smegmatis. Nature of the experiment: Antimicrobial activity against Mycobacterium smegmatis transformed with erm allele Mycobacterium abscessus isolate MC1082 by broth microdilution method.
The test system of experiment [18] is Mycolicibacterium smegmatis. Nature of the experiment: Antimicrobial activity against Mycobacterium smegmatis transformed with erm allele Mycobacterium abscessus isolate MC879 by broth microdilution method.
Experiment [19] deals with Mycolicibacterium smegmatis. The experiment in a line: Antimicrobial activity against Mycobacterium smegmatis transformed with erm allele Mycobacterium abscessus isolate MC720 by broth microdilution method.
The subject of experiment [20] is Mycolicibacterium smegmatis. Nature of the experiment: Antimicrobial activity against Mycobacterium smegmatis transformed with erm allele Mycobacterium abscessus isolate MC879 preincubated with 2 ug/ml erythromycin for 20 to 24 hrs by broth microdilution method.
The subject of experiment [21] is Mycobacteroides abscessus. The experiment in a line: Antimicrobial activity against Mycobacterium abscessus isolate MC958 on day 4 by broth microdilution method. The following applies: isolate MC958, 96 h.
The subject of experiment [22] is Mycolicibacterium smegmatis. The experiment in a line: Antimicrobial activity against Mycobacterium smegmatis transformed with erm allele Mycobacterium abscessus isolate MC879-2 by broth microdilution method.
The test system of experiment [23] is Mycolicibacterium smegmatis. Nature of the experiment: Antimicrobial activity against Mycobacterium smegmatis transformed with erm allele Mycobacterium abscessus isolate MC879-2 preincubated with 2 ug/ml erythromycin for 20 to 24 hrs by broth microdilution method.

In brackets after ≈: the same amount, converted by molar mass. Numbered stars: 1 amine (or outer) side, 2 acyl side, 3 side chain; on linkers, the order of the positions; unused ones are H or OH. Bridge positions count the residues as written; N and C are the ends. Square brackets hold non-standard residues; d marks the D form. Peptide text beside a SMILES is read from it. * marks the point of attachment. X1 = O=C1C[C@@H](C(=O)[*:2])N([*:1])C[C@H]1CS[C@@H]1CN2CCC1CC2; NMePhe(4-NMe2) = CN[C@@H](Cc1ccc(N(C)C)cc1)C(=O)O; Picolinoyl(3-OH) = O=C(c1ncccc1O)*; Phg = N[C@H](C(=O)O)c1ccccc1; dAbu = CC[C@@H](N)C(=O)O

For orientation: MIC means the lowest concentration that inhibits growth of the organism. For `CCC[C@@H]1C[C@@H](C(=O)N[C@@H]([C@H]2O[C@H](SC)[C@H](O)[C@@H](O)[C@H]2O)[C@H](C)Cl)N(C)C1` [CLINDAMYCIN], the MIC was above 512 µg/mL in experiment [1]; 64 µg/mL (≈ 151 µM) in [2]; 32 µg/mL (≈ 75.3 µM) in experiment [3]; 32 µg/mL (≈ 75.3 µM) in [4]; above 256 µg/mL in experiment [5]; above 256 µg/mL in [6]. Besides, the MIC in experiment [7] was 64 µg/mL (≈ 151 µM); in experiment [8], above 512 µg/mL; in experiment [9], 32 µg/mL; in [10], 64 µg/mL (≈ 151 µM); in experiment [11], 64 µg/mL (≈ 151 µM); in experiment [12], 32 µg/mL. The MIC in [13] was above 512 µg/mL; in experiment [14], 32 µg/mL; in [15] it was 64 µg/mL (≈ 151 µM); in [16], above 256 µg/mL; in experiment [17] it was 32 µg/mL (≈ 75.3 µM); in experiment [18], 64 µg/mL (≈ 151 µM). The figures for the MIC in experiment [19] and in [20] were 64 µg/mL (≈ 151 µM) and above 512 µg/mL, respectively.

With `CC[C@H]1NC(=O)[C@@H](NC(=O)c2ncccc2O)[C@@H](C)OC(=O)[C@H](c2ccccc2)NC(=O)[C@@H]2CC(=O)[C@H](CS[C@@H]3CN4CCC3CC4)CN2C(=O)[C@H](Cc2ccc(N(C)C)cc2)N(C)C(=O)[C@@H]2CCCN2C1=O` [QUINUPRISTIN] ({Picolinoyl(3-OH)}-T[dAbu]P[NMePhe(4-NMe2)][X1][Phg]; ester 1-C), the minimal inhibitory concentration (MIC) was 128 µg/mL in experiment [1]; 64 µg/mL (≈ 62.6 µM) in experiment [2]; 128 µg/mL (≈ 125 µM) in experiment [3]; 128 µg/mL (≈ 125 µM) in [4]; above 256 µg/mL in [5]; above 256 µg/mL in [6]. Further, the MIC came out at 128 µg/mL (≈ 125 µM) in experiment [7]; 128 µg/mL in experiment [8]; 128 µg/mL in experiment [9]; 64 µg/mL (≈ 62.6 µM) in experiment [10]; 128 µg/mL (≈ 125 µM) in experiment [11]; 128 µg/mL in experiment [12]. Moreover, the MIC was 128 µg/mL in experiment [13]; 128 µg/mL in experiment [14]; 64 µg/mL (≈ 62.6 µM) in [15]; above 256 µg/mL in experiment [16]; 128 µg/mL (≈ 125 µM) in [17]; 128 µg/mL (≈ 125 µM) in [18]. In addition, the MIC was 128 µg/mL (≈ 125 µM) in [19] and 128 µg/mL in [20].

With `CC[C@H]1OC(=O)[C@H](C)C(=O)[C@H](C)[C@@H](O[C@@H]2O[C@H](C)C[C@H](N(C)C)[C@H]2O)[C@](C)(OC)C[C@@H](C)C(=O)[C@H](C)[C@H]2N(CCCCn3cnc(-c4cccnc4)c3)C(=O)O[C@]12C` [TELITHROMYCIN], the MIC in experiment [1] was above 128 µg/mL; in experiment [2], 32 µg/mL (≈ 39.4 µM); in [3], 4 µg/mL (≈ 4.93 µM); in [4], 4 µg/mL (≈ 4.93 µM); in experiment [21], 32 µg/mL (≈ 39.4 µM); in experiment [5] it was above 128 µg/mL. The MIC is above 128 µg/mL in experiment [6]; 8 µg/mL (≈ 9.85 µM) in experiment [7]; above 128 µg/mL in [8]; 4 µg/mL in [9]; 8 µg/mL (≈ 9.85 µM) in experiment [11]; 4 µg/mL in experiment [12]. For the same compound, the MIC in experiment [13] was above 128 µg/mL; in experiment [14], 4 µg/mL; in [15], 32 µg/mL (≈ 39.4 µM); in [16] it was above 128 µg/mL; in experiment [17] it was 4 µg/mL (≈ 4.93 µM); in experiment [18], 8 µg/mL (≈ 9.85 µM). Moreover, the MIC in experiment [19] was 8 µg/mL (≈ 9.85 µM); in experiment [20] it was above 128 µg/mL.

`CC[C@H]1OC(=O)[C@H](C)[C@@H](O[C@H]2C[C@@](C)(OC)[C@@H](O)[C@H](C)O2)[C@H](C)[C@@H](O[C@@H]2O[C@H](C)C[C@H](N(C)C)[C@H]2O)[C@](C)(O)C[C@@H](C)C(=O)[C@H](C)[C@@H](O)[C@]1(C)O` [ERYTHROMYCIN]: the MIC in experiment [1] was above 128 µg/mL; in experiment [3], 4 µg/mL (≈ 5.45 µM); in [22], 32 µg/mL (≈ 43.6 µM); in experiment [4], 4 µg/mL (≈ 5.45 µM); in experiment [7], 32 µg/mL (≈ 43.6 µM); in experiment [8], above 128 µg/mL. Also, the MIC in experiment [9] is 4 µg/mL; in experiment [11] it was 32 µg/mL (≈ 43.6 µM); in experiment [12] it was 4 µg/mL; in experiment [13] it was above 128 µg/mL; in [14], 4 µg/mL; in experiment [23], above 128 µg/mL. Also, the MIC in experiment [17] was 4 µg/mL (≈ 5.45 µM); in experiment [18], 32 µg/mL (≈ 43.6 µM); in [19] it was 32 µg/mL (≈ 43.6 µM); in experiment [20], above 128 µg/mL.
